Data published in article PMC7017397 (ACS Omega, 2020).

Assays:
[1] = Plasma pharmacokinetics after a single 1 mg/kg dose; type: in vivo, C57BL/6J mice; settings: for AUC / MRT last / k el: C57BL/6J, mouse, 1 mg/kg
Summary of the method: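 Male C57BL/6J mice (10–12 weeks; n = 4 per time point) under i.p. zolazepam 50 mg/kg plus xylazine 12 mg/kg received 1 mg/kg in 5% dextrose (37 °C) by tail-vein i.v., s.c., i.p. or gavage. Terminal cardiac-puncture blood was taken into EDTA at 2.5–90 min. Plasma was spiked with internal standard, acetonitrile-deproteinized and measured by LC–MS/MS. Mean levels were fitted two-compartmentally, with AUC by linear trapezoidal rule.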

[2] = Spinal cord pharmacokinetics after a single 1 mg/kg dose; type: in vivo, C57BL/6J mice; settings: for Cmax / MRT last / Tmax / k el: C57BL/6J, mouse, 1 mg/kg; for spinal cord drug targeting efficiency: from zero-infinity predicted AUC values
Summary of the method: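 Anaesthetized (zolazepam/xylazine i.p.) male C57BL/6J mice, n = 4 per time point, were dosed 1 mg/kg by i.v., s.c., i.p. or gavage. At 2.5–90 min, after cardiac blood sampling, they were transcardially perfused with saline. Brain and spinal cord were homogenized in equal weight-volume water, spiked with internal standard, deproteinized 1:3 with cold acetonitrile and quantified by LC–MS/MS. Per-time-point means were fitted with a two-compartment model.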

[3] = spinal cord, i.p. 1 mg/kg single dose
[4] = spinal cord, i.v. 1 mg/kg single dose

AUC ([1]; ip): 1800 ng·h/mL | MRT last ([1]; ip): 27.4 min | k el ([1]; ip): 0.00114 s⁻¹ | AUC ([1]; iv): 2510 ng·h/mL | MRT last ([1]; iv): 13.2 min | k el ([1]; iv): 0.00193 s⁻¹ | AUC ([1]; po): 227 ng·h/mL | MRT last ([1]; po): 32.6 min | k el ([1]; po): 0.000711 s⁻¹ | AUC ([1]; sc): 2240 ng·h/mL | MRT last ([1]; sc): 38.8 min | k el ([1]; sc): 0.000592 s⁻¹ | Alpha (hybrid first-order rate constant, distribution phase) ([1]; i.p. 1 mg/kg single dose): 0.07 min⁻¹ | Beta (hybrid first-order rate constant, elimination phase) ([1]; i.p. 1 mg/kg single dose): 0.03 min⁻¹ | CLD2_F (apparent total clearance of the drug from plasma after administration) ([1]; i.p. 1 mg/kg single dose): <0.01 µL/min | CL_F (apparent total body clearance of the drug from plasma) ([1]; i.p. 1 mg/kg single dose): 0.16 µL/min | K01 (absorption rate constant) ([1]; i.p. 1 mg/kg single dose): 4.29 h⁻¹ | K12 (distribution rate constant) ([1]; i.p. 1 mg/kg single dose): <0.001 h⁻¹ | K21 (redistribution rate constant) ([1]; i.p. 1 mg/kg single dose): 2.00 h⁻¹ | V1_F (apparent volume of central compartment) ([1]; i.p. 1 mg/kg single dose): <0.01 mL | V2_F (apparent volume of peripheral compartment) ([1]; i.p. 1 mg/kg single dose): <0.01 mL | Alpha (hybrid first-order rate constant, distribution phase) ([1]; i.v. 1 mg/kg single dose): 0.20 min⁻¹ | Beta (hybrid first-order rate constant, elimination phase) ([1]; i.v. 1 mg/kg single dose): 0.05 min⁻¹ | CLD2_F (apparent total clearance of the drug from plasma after administration) ([1]; i.v. 1 mg/kg single dose): 84.57 µL/min | CL_F (apparent total body clearance of the drug from plasma) ([1]; i.v. 1 mg/kg single dose): 199.16 µL/min | K12 (distribution rate constant) ([1]; i.v. 1 mg/kg single dose): 2.95 h⁻¹ | K21 (redistribution rate constant) ([1]; i.v. 1 mg/kg single dose): 4.85 h⁻¹ | V1_F (apparent volume of central compartment) ([1]; i.v. 1 mg/kg single dose): 1.72 mL | V2_F (apparent volume of peripheral compartment) ([1]; i.v. 1 mg/kg single dose): 1.05 mL | Alpha (hybrid first-order rate constant, distribution phase) ([1]; p.o. 1 mg/kg single dose): 0.04 min⁻¹ | Beta (hybrid first-order rate constant, elimination phase) ([1]; p.o. 1 mg/kg single dose): 0.04 min⁻¹ | CLD2_F (apparent total clearance of the drug from plasma after administration) ([1]; p.o. 1 mg/kg single dose): <0.01 µL/min | CL_F (apparent total body clearance of the drug from plasma) ([1]; p.o. 1 mg/kg single dose): 2.01 µL/min | K01 (absorption rate constant) ([1]; p.o. 1 mg/kg single dose): 2.92 h⁻¹ | K12 (distribution rate constant) ([1]; p.o. 1 mg/kg single dose): <0.001 h⁻¹ | K21 (redistribution rate constant) ([1]; p.o. 1 mg/kg single dose): 2.58 h⁻¹ | V1_F (apparent volume of central compartment) ([1]; p.o. 1 mg/kg single dose): 0.05 mL | V2_F (apparent volume of peripheral compartment) ([1]; p.o. 1 mg/kg single dose): <0.01 mL | Alpha (hybrid first-order rate constant, distribution phase) ([1]; s.c. 1 mg/kg single dose): 0.04 min⁻¹ | Beta (hybrid first-order rate constant, elimination phase) ([1]; s.c. 1 mg/kg single dose): 0.04 min⁻¹ | CLD2_F (apparent total clearance of the drug from plasma after administration) ([1]; s.c. 1 mg/kg single dose): <0.01 µL/min | CL_F (apparent total body clearance of the drug from plasma) ([1]; s.c. 1 mg/kg single dose): 0.11 µL/min | K01 (absorption rate constant) ([1]; s.c. 1 mg/kg single dose): 2.28 h⁻¹ | K12 (distribution rate constant) ([1]; s.c. 1 mg/kg single dose): <0.001 h⁻¹ | K21 (redistribution rate constant) ([1]; s.c. 1 mg/kg single dose): 2.14 h⁻¹ | V1_F (apparent volume of central compartment) ([1]; s.c. 1 mg/kg single dose): <0.01 mL | V2_F (apparent volume of peripheral compartment) ([1]; s.c. 1 mg/kg single dose): <0.01 mL | Cmax ([2]; spinal cord, ip): 71.3 ng/g | MRT last ([2]; spinal cord, ip): 37.2 min | Tmax ([2]; spinal cord, ip): 11.9 min | k el ([2]; spinal cord, ip): 0.000242 s⁻¹ | Cmax ([2]; spinal cord, iv): 130 ng/g | MRT last ([2]; spinal cord, iv): 41.4 min | k el ([2]; spinal cord, iv): 0.000111 s⁻¹ | Cmax ([2]; spinal cord, po): 75.9 ng/g | MRT last ([2]; spinal cord, po): 40.8 min | Tmax ([2]; spinal cord, po): 14.9 min | k el ([2]; spinal cord, po): 0.000122 s⁻¹ | Cmax ([2]; spinal cord, sc): 96.6 ng/g | MRT last ([2]; spinal cord, sc): 38.4 min | Tmax ([2]; spinal cord, sc): 23.1 min | k el ([2]; spinal cord, sc): 0.000519 s⁻¹ | spinal cord drug targeting efficiency ([2]; i.p. 1 mg/kg): 0.63 | spinal cord drug targeting efficiency ([2]; p.o. 1 mg/kg): 4.42 | spinal cord drug targeting efficiency ([2]; s.c. 1 mg/kg): 0.77 | Alpha (hybrid first-order rate constant, distribution phase) [2, 3]: 0.87 h⁻¹ | Beta (hybrid first-order rate constant, elimination phase) [2, 3]: 0.19 h⁻¹ | CLD2_F (apparent total clearance of the drug after administration) [2, 3]: 0.01 ng/(min ng/g) | CL_F (apparent total body clearance of the drug) [2, 3]: 5.15 ng/(min ng/g) | K01 (absorption rate constant) [2, 3]: 15.39 h⁻¹ | K12 (distribution rate constant) [2, 3]: <0.01 h⁻¹ | K21 (redistribution rate constant) [2, 3]: 0.19 h⁻¹ | V1_F (apparent volume of central compartment) [2, 3]: 0.35 μg/(ng/g) | V2_F (apparent volume of peripheral compartment) [2, 3]: <0.01 μg/(ng/g) | Alpha (hybrid first-order rate constant, distribution phase) [2, 4]: 26.36 h⁻¹ | Beta (hybrid first-order rate constant, elimination phase) [2, 4]: 0.27 h⁻¹ | CLD2_F (apparent total clearance of the drug after administration) [2, 4]: 30.58 ng/(min ng/g)
SMILES: CC(=O)N[C@@H](Cc1ccccc1)C(=O)N[C@H]1CCCNC(=O)[C@H](CCCNC(=N)N)NC(=O)[C@H](Cc2c[nH]c3ccccc23)NC(=O)[C@@H](CC2CCCCC2)NC(=O)[C@@H]2CCCN2C1=O [PMX53, Ac-Phe-[Orn-Pro-dCha-Trp-Arg]]
